Measured values reported in ChEMBL document CHEMBL4364345, “Synthesis and evaluation of 1,3,4-oxadiazole derivatives for development as broad-spectrum antibiotics” (Bioorg Med Chem, 2019).

What was measured:
Enterococcus faecium [1] = experiment: Antimicrobial activity against Enterococcus faecium AUS0004 at 5 ug/disk incubated for 20 +/- 4 hrs by agar disk diffusion method; assay type: functional; conditions: read-out: DIZ
Enterococcus faecalis [2] = experiment: Antimicrobial activity against Enterococcus faecalis ATCC 29212 at 5 ug/disk incubated for 20 +/- 4 hrs by agar disk diffusion method; assay type: functional; conditions: read-out: DIZ
Listeria monocytogenes [3] = experiment: Antimicrobial activity against Listeria monocytogenes clinical isolate at 5 ug/disk incubated for 20 +/- 4 hrs by agar disk diffusion method; assay type: functional; conditions: read-out: DIZ
Listeria monocytogenes [4] = experiment: Antimicrobial activity against Listeria monocytogenes clinical isolate at 200 ug/disk incubated for 20 +/- 4 hrs by agar disk diffusion method; assay type: functional; conditions: read-out: DIZ
Enterococcus faecalis [5] = experiment: Antimicrobial activity against Enterococcus faecalis ATCC 29212 at 15 ug/disk incubated for 20 +/- 4 hrs by agar disk diffusion method; assay type: functional; conditions: read-out: DIZ
Enterococcus faecium [6] = experiment: Antimicrobial activity against Enterococcus faecium AUS0004 at 15 ug/disk incubated for 20 +/- 4 hrs by agar disk diffusion method; assay type: functional; conditions: read-out: DIZ
Enterococcus faecium [7] = experiment: Antimicrobial activity against Enterococcus faecium AUS0004 at 2 ug/disk incubated for 20 +/- 4 hrs by agar disk diffusion method; assay type: functional; conditions: read-out: DIZ
Bacillus subtilis = experiment: Antimicrobial activity against Bacillus subtilis clinical isolate at 50 ug/disk incubated for 20 +/- 4 hrs by agar disk diffusion method; assay type: functional; conditions: read-out: DIZ
How it was run: (§1)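 Agar disk diffusion on Mueller-Hinton agar swab-seeded from a 0.5 McFarland inoculum (about 10^8 CFU/ml). Cellulose discs got 50 μg compound (10 μl of 5 g/L in DMSO); a 10 μL DMSO disc was the control. Incubated aerobically at 35 ± 2 °C for 20 ± 4 h, then growth-inhibition diameters measured.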

Escherichia coli [8] = experiment: Antimicrobial activity against Escherichia coli ATCC 25922 at 50 ug/disk incubated for 20 +/- 4 hrs by agar disk diffusion method; assay type: functional; conditions: read-out: DIZ; how it was run: as §1
Acinetobacter baumannii = experiment: Antimicrobial activity against Acinetobacter baumannii clinical isolate at 50 ug/disk incubated for 20 +/- 4 hrs by agar disk diffusion method; assay type: functional; conditions: read-out: DIZ; how it was run: as §1
Listeria monocytogenes [9] = experiment: Antimicrobial activity against Listeria monocytogenes clinical isolate at 50 ug/disk incubated for 20 +/- 4 hrs by agar disk diffusion method; assay type: functional; conditions: read-out: DIZ
How it was run: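 Disk diffusion on MH agar with 5% horse blood, seeded by swab from a 0.5 McFarland suspension. Discs held 50 μg compound from a 5 g/L DMSO solution, with a DMSO-only control disc. Aerobic incubation at 35 ± 2 °C for 20 ± 4 h; inhibition zone diameter read.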

Enterococcus faecium [10] = experiment: Antimicrobial activity against Enterococcus faecium AUS0004 at 50 ug/disk incubated for 20 +/- 4 hrs by agar disk diffusion method; assay type: functional; conditions: read-out: DIZ; how it was run: as §1
Enterococcus faecalis [11] = experiment: Antimicrobial activity against Enterococcus faecalis ATCC 29212 at 50 ug/disk incubated for 20 +/- 4 hrs by agar disk diffusion method; assay type: functional; conditions: read-out: DIZ; how it was run: as §1
Enterococcus faecium [12] = experiment: Antimicrobial activity against Enterococcus faecium HM1070 at 50 ug/disk incubated for 20 +/- 4 hrs by agar disk diffusion method; assay type: functional; conditions: read-out: DIZ; how it was run: as §1
Klebsiella pneumoniae = experiment: Antimicrobial activity against Klebsiella pneumoniae clinical isolate at 50 ug/disk incubated for 20 +/- 4 hrs by agar disk diffusion method; assay type: functional; conditions: read-out: DIZ; how it was run: as §1
Enterobacter cloacae = experiment: Antimicrobial activity against Enterobacter cloacae clinical isolate at 50 ug/disk incubated for 20 +/- 4 hrs by agar disk diffusion method; assay type: functional; conditions: read-out: DIZ; how it was run: as §1
Bacteroides fragilis = experiment: Antimicrobial activity against Bacteroides fragilis ATCC 25285 at 50 ug/disk incubated for 20 +/- 4 hrs by agar disk diffusion method; assay type: functional; conditions: read-out: DIZ
How it was run: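 Anaerobic disk diffusion: MH agar + 5% horse blood seeded from a 0.5 McFarland swab, with discs of 50 μg compound (10 μl of 5 g/L DMSO solution) and a DMSO control disc. Kept at 35 ± 2 °C under anaerobic conditions for 20 ± 4 h; inhibition diameters recorded.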

Pseudomonas aeruginosa = experiment: Antimicrobial activity against Pseudomonas aeruginosa clinical isolate at 50 ug/disk incubated for 20 +/- 4 hrs by agar disk diffusion method; assay type: functional; conditions: read-out: DIZ; how it was run: as §1
Streptococcus pyogenes = experiment: Antimicrobial activity against Streptococcus pyogenes clinical isolate at 50 ug/disk incubated for 20 +/- 4 hrs by agar disk diffusion method; assay type: functional; conditions: read-out: DIZ
How it was run: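 Plates of MH + 5% horse blood were swabbed with a 0.5 McFarland inoculum and received discs with 50 μg compound (from 5 g/L in DMSO) plus a 10 μL DMSO control disc. Incubation at 35 ± 2 °C aerobically with 5% CO2 for 20 ± 4 h, then zone diameters measured.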

Escherichia coli [13] = experiment: Antimicrobial activity against Escherichia coli clinical isolate at 50 ug/disk incubated for 20 +/- 4 hrs by agar disk diffusion method; assay type: functional; conditions: read-out: DIZ; how it was run: as §1
Clostridium perfringens = experiment: Antimicrobial activity against Clostridium perfringens clinical isolate at 50 ug/disk incubated for 20 +/- 4 hrs by agar disk diffusion method; assay type: functional; conditions: read-out: DIZ
How it was run: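 Agar disk diffusion on MH agar with 5% horse blood (MHF), surface-seeded by swab from a 0.5 McFarland inoculum (about 10^8 CFU/ml). Cellulose discs received 10 μl of a 5 g/L DMSO solution (50 μg). A DMSO-only disc served as control. Anaerobic incubation at 35 ± 2 °C for 20 ± 4 h; growth-inhibition diameter measured in mm.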

Staphylococcus aureus = experiment: Antimicrobial activity against Staphylococcus aureus ATCC 29213 at 50 ug/disk incubated for 20 +/- 4 hrs by agar disk diffusion method; assay type: functional; conditions: read-out: DIZ; how it was run: as §1
Kocuria rhizophila = experiment: Antimicrobial activity against Kocuria rhizophila clinical isolate at 50 ug/disk incubated for 20 +/- 4 hrs by agar disk diffusion method; assay type: functional; conditions: read-out: DIZ; how it was run: as §1
Enterococcus faecium [14] = experiment: Antimicrobial activity against Enterococcus faecium AUS0004 at 10 ug/disk incubated for 20 +/- 4 hrs by agar disk diffusion method; assay type: functional; conditions: read-out: DIZ
Listeria monocytogenes [15] = experiment: Antimicrobial activity against Listeria monocytogenes clinical isolate at 30 ug/disk incubated for 20 +/- 4 hrs by agar disk diffusion method; assay type: functional; conditions: read-out: DIZ
Enterococcus faecalis [16] = experiment: Antimicrobial activity against Enterococcus faecalis ATCC 29212 at 30 ug/disk incubated for 20 +/- 4 hrs by agar disk diffusion method; assay type: functional, organism-based
Enterococcus faecium [17] = experiment: Antimicrobial activity against Enterococcus faecium AUS0004 at 30 ug/disk incubated for 20 +/- 4 hrs by agar disk diffusion method; assay type: functional, organism-based
Enterococcus faecium [18] = experiment: Antimicrobial activity against Enterococcus faecium AUS0004 at 300 ug/disk incubated for 20 +/- 4 hrs by agar disk diffusion method; assay type: functional; conditions: read-out: DIZ
Enterococcus faecalis [19] = experiment: Antimicrobial activity against Enterococcus faecalis ATCC 29212 at 300 ug/disk incubated for 20 +/- 4 hrs by agar disk diffusion method; assay type: functional; conditions: read-out: DIZ

CO[C@H]1/C=C/O[C@@]2(C)Oc3c(C)c(O)c4c(O)c(c(/C=N/N5CCN(C)CC5)c(O)c4c3C2=O)NC(=O)/C(C)=C\C=C\[C@H](C)[C@H](O)[C@@H](C)[C@@H](O)[C@@H](C)[C@H](OC(C)=O)[C@@H]1C [RIFAMPIN]
zone of inhibition at 5 µg/disc (Enterococcus faecium [1]): 9 mm | zone of inhibition at 5 µg/disc (Enterococcus faecalis [2]): 21 mm

CC1COc2c(N3CCN(C)CC3)c(F)cc3c(=O)c(C(=O)O)cn1c23 (centres undefined) [OFLOXACIN]
zone of inhibition at 5 µg/disc (Listeria monocytogenes [3]): 21 mm

C[C@@H]1O[C@@H]1P(=O)(O)O [FOSFOMYCIN]
zone of inhibition at 200 µg/disc (Listeria monocytogenes [4]): 6 mm

CC[C@H]1OC(=O)[C@H](C)[C@@H](O[C@H]2C[C@@](C)(OC)[C@@H](O)[C@H](C)O2)[C@H](C)[C@@H](O[C@@H]2O[C@H](C)C[C@H](N(C)C)[C@H]2O)[C@](C)(O)C[C@@H](C)C(=O)[C@H](C)[C@@H](O)[C@]1(C)O [ERYTHROMYCIN]
zone of inhibition at 15 µg/disc (Enterococcus faecalis [5]): 20 mm | zone of inhibition at 15 µg/disc (Enterococcus faecium [6]): 6 mm

CC1(C)S[C@@H]2[C@H](NC(=O)[C@H](N)c3ccccc3)C(=O)N2[C@H]1C(=O)O [AMPICILLIN]
zone of inhibition at 2 µg/disc (Enterococcus faecium [7]): 6 mm

O=C(Nc1nnc(-c2ccc(C(F)(F)F)cc2)o1)c1ccc(Cl)cc1
zone of inhibition at 50 µg/disc (Bacillus subtilis): 13 mm | zone of inhibition at 50 µg/disc (Escherichia coli [8]): 6 mm | zone of inhibition at 50 µg/disc (Acinetobacter baumannii): 6 mm | zone of inhibition at 50 µg/disc (Listeria monocytogenes [9]): 16 mm | zone of inhibition at 50 µg/disc (Enterococcus faecium [10]): 9 mm | zone of inhibition at 50 µg/disc (Enterococcus faecalis [11]): 10 mm | zone of inhibition at 50 µg/disc (Enterococcus faecium [12]): 11 mm | zone of inhibition at 50 µg/disc (Klebsiella pneumoniae): 6 mm | zone of inhibition at 50 µg/disc (Enterobacter cloacae): 6 mm | zone of inhibition at 50 µg/disc (Bacteroides fragilis): 9 mm | zone of inhibition at 50 µg/disc (Pseudomonas aeruginosa): 6 mm | zone of inhibition at 50 µg/disc (Streptococcus pyogenes): 6 mm | zone of inhibition at 50 µg/disc (Escherichia coli [13]): 6 mm | zone of inhibition at 50 µg/disc (Clostridium perfringens): 6 mm | zone of inhibition at 50 µg/disc (Staphylococcus aureus): 9 mm | zone of inhibition at 50 µg/disc (Kocuria rhizophila): 14 mm

C[C@@H](O)[C@H]1C(=O)N2C(C(=O)O)=C(SCCNC=N)C[C@H]12 [IMIPENEM ANHYDROUS]
zone of inhibition at 10 µg/disc (Enterococcus faecium [14]): 6 mm

CO[C@@]1(NC(=O)[C@H](C(=O)O)c2ccc(O)cc2)C(=O)N2C(C(=O)O)=C(CSc3nnnn3C)CO[C@@H]21
zone of inhibition at 30 µg/disc (Listeria monocytogenes [15]): 15 mm

GENTAMICIN
inhibition zone (IZ) (Enterococcus faecalis [16]): 14 mm | inhibition zone (IZ) (Enterococcus faecium [17]): 17 mm

CN[C@@H]1[C@H](O[C@H]2[C@H](O[C@H]3[C@H](O)[C@@H](O)[C@H](N=C(N)N)[C@@H](O)[C@@H]3N=C(N)N)O[C@@H](C)[C@]2(O)C=O)O[C@@H](CO)[C@H](O)[C@H]1O [STREPTOMYCIN]
zone of inhibition at 300 µg/disc (Enterococcus faecium [18]): 22 mm | zone of inhibition at 300 µg/disc (Enterococcus faecalis [19]): 16 mm
